# Measured values reported in ChEMBL document CHEMBL1126626, “Synthesis and pharmacological evaluation of (nitrooxy)alkyl apovincaminates” (1993).
# Assays:
# [1] = system: Canis familiaris; assay: Effect on femoral blood flow (FBF) was studied, after intra arterial administration in anesthetized dogs relative to vinpocetine; type: functional, Canis lupus familiaris
# Summary of the method: (§1)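 Compounds were given intraarterially to anesthetized dogs. Dose-response curves were built from peak response values. Potency was expressed as a ratio to vinpocetine, set at 1.0.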
# [2] = system: Canis familiaris; assay: Effect on vertebral blood flow (VBF) was studied, after intra arterial administration in anesthetized dogs relative to vinpocetine; type: functional, Canis lupus familiaris; summary of the method: as §1
SMILES,Potency ratio [1],Potency ratio [2]
CC[C@@]12C=C(C(=O)OCCO[N+](=O)[O-])n3c4c(c5ccc(Br)cc53)CCN(CCC1)[C@H]42,0.36,0.58
CC[C@@]12C=C(C(=O)OCCCCCCCCCCO[N+](=O)[O-])n3c4c(c5ccccc53)CCN(CCC1)[C@H]42,0.16,0.48
CC[C@@]12C=C(C(=O)OCCCCCCO[N+](=O)[O-])n3c4c(c5ccccc53)CCN(CCC1)[C@H]42,0.84,0.99
CC[C@@]12C=C(C(=O)OCCCCCO[N+](=O)[O-])n3c4c(c5ccccc53)CCN(CCC1)[C@H]42,1.07,1.09
CC[C@@]12C=C(C(=O)OCCCO[N+](=O)[O-])n3c4c(c5ccccc53)CCN(CCC1)[C@H]42,1.91,1.85
CC[C@@]12C=C(C(=O)OCCCCCCCCCCCO[N+](=O)[O-])n3c4c(c5ccccc53)CCN(CCC1)[C@H]42,0.38,0.33
CC[C@@]12C=C(C(=O)OCCCCCCCCCO[N+](=O)[O-])n3c4c(c5ccccc53)CCN(CCC1)[C@H]42,0.15,0.33
CC[C@@]12C=C(C(=O)OCCO[N+](=O)[O-])n3c4c(c5ccccc53)CCN(CCC1)[C@H]42,4.72,3.83
CC[C@@]12C=C(C(=O)OCCCCCCCO[N+](=O)[O-])n3c4c(c5ccccc53)CCN(CCC1)[C@H]42,0.67,0.82
CC[C@@]12C=C(C(=O)OCCCCO[N+](=O)[O-])n3c4c(c5ccccc53)CCN(CCC1)[C@H]42,1.63,1.25
CC[C@@]12C=C(C(=O)OCCCCCCCCO[N+](=O)[O-])n3c4c(c5ccccc53)CCN(CCC1)[C@H]42,0.34,0.35
CC[C@]12CCCN3CCc4c(n(c5cc(Br)ccc45)[C@@](O)(C(=O)OC)C1)[C@@H]32 [BROVINCAMINE],0.28,0.17
CCOC(=O)C1=C[C@]2(CC)CCCN3CCc4c(n1c1ccccc41)[C@@H]32 [VINPOCETINE],1,1
